What was measured:
Dipeptidyl peptidase 9 = Dipeptidyl peptidase 9 (Homo sapiens, UniProt Q86TI2); assay: In vitro inhibitory concentration was measured against dipeptidylpeptidase 9
Dipeptidyl peptidase 4 = Dipeptidyl peptidase 4 (Homo sapiens, UniProt P27487)
Dipeptidyl peptidase 2 = Dipeptidyl peptidase 2 (Homo sapiens, UniProt Q9UHL4); assay: In vitro inhibitory concentration was measured against quiescent cell proline dipeptidase
[1] = Plasma clearance was measured in rat; format: ADME, organism-based; conditions: read-out: Clp
Procedure, shortened: (§1)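 Pharmacokinetics in rat, dog and monkey. Dosing was iv 1 mpk and po 2 mpk.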

[2] = Plasma half-life was measured in dog; format: ADME, cell-free, Canis lupus familiaris; procedure, shortened: as §1
[3] = Plasma half-life was measured in rat; format: ADME, organism-based; procedure, shortened: as §1
[4] = Maximum concentration in plasma of dog upon peroral dose of 2 mpk; format: ADME, organism-based, Canis lupus familiaris; parameters: dose 2 mpk, route oral; conditions: po, 2 mg/kg; procedure, shortened: as §1
[5] = Maximum concentration in plasma of rat upon peroral dose of 2 mpk; format: ADME, organism-based; parameters: dose 2 mpk, route oral; conditions: po, 2 mg/kg; procedure, shortened: as §1
[6] = Maximum concentration in plasma of monkey upon peroral dose of 2 mpk; format: ADME, organism-based; parameters: dose 2 mpk, route oral; conditions: cercopithecidae, po, 2 mg/kg; procedure, shortened: as §1
[7] = Plasma clearance was measured in dog; format: ADME, organism-based, Canis lupus familiaris; conditions: read-out: Clp; procedure, shortened: as §1
[8] = Plasma clearance was measured in monkey; format: ADME, organism-based; conditions: cercopithecidae, read-out: Clp; procedure, shortened: as §1
[9] = Oral bioavailability in dog; format: ADME, organism-based, Canis lupus familiaris; conditions: in vivo; procedure, shortened: as §1
[10] = Oral bioavailability in rat; format: ADME, organism-based; conditions: in vivo; procedure, shortened: as §1
[11] = Oral bioavailability in monkey; format: ADME, organism-based; conditions: cercopithecidae, in vivo; procedure, shortened: as §1
[12] = Plasma half-life was measured in monkey; format: ADME; conditions: cercopithecidae; procedure, shortened: as §1
[13] = Maximum concentration was measured in plasma of rat upon peroral dose of 2 mpk; format: ADME, organism-based; parameters: dose 2 mpk, route oral; conditions: po, 2 mg/kg; procedure, shortened: as §1
[14] = Plasma half-life was measured in plasma of rat; format: ADME, cell-free; procedure, shortened: as §1
[15] = Maximum concentration was measured in plasma of dog upon peroral dose of 2 mpk; format: ADME, organism-based, Canis lupus familiaris; parameters: dose 2 mpk, route oral; conditions: po, 2 mg/kg; procedure, shortened: as §1
[16] = Maximum concentration was measured in plasma of monkey upon peroral dose of 2 mpk; format: ADME, organism-based; parameters: dose 2 mpk, route oral; conditions: cercopithecidae, po, 2 mg/kg; procedure, shortened: as §1

Chain of Dipeptidyl peptidase 9 (Q86TI2 whole entry): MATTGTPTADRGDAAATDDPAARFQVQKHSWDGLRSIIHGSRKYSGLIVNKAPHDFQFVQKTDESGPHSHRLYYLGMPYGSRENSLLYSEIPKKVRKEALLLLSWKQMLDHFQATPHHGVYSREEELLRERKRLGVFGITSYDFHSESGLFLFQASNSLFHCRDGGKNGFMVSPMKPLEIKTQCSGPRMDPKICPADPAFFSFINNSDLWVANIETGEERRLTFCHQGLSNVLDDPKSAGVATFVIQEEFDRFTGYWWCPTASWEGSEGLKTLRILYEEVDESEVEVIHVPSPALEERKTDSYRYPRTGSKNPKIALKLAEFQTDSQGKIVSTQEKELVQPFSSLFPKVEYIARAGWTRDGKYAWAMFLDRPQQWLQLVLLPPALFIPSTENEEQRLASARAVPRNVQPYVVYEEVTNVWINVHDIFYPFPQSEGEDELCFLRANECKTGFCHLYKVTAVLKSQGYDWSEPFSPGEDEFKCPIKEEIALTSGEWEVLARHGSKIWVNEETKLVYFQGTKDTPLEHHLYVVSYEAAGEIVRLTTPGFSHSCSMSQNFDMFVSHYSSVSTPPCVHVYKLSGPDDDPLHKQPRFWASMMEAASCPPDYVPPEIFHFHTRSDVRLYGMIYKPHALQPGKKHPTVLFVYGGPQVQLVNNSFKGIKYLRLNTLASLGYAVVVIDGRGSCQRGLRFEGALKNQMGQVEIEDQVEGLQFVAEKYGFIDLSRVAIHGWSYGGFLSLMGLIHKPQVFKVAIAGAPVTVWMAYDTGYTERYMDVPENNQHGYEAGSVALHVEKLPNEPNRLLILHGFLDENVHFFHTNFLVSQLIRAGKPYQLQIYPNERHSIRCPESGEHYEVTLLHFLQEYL
Chain of Dipeptidyl peptidase 4 (P27487 whole entry): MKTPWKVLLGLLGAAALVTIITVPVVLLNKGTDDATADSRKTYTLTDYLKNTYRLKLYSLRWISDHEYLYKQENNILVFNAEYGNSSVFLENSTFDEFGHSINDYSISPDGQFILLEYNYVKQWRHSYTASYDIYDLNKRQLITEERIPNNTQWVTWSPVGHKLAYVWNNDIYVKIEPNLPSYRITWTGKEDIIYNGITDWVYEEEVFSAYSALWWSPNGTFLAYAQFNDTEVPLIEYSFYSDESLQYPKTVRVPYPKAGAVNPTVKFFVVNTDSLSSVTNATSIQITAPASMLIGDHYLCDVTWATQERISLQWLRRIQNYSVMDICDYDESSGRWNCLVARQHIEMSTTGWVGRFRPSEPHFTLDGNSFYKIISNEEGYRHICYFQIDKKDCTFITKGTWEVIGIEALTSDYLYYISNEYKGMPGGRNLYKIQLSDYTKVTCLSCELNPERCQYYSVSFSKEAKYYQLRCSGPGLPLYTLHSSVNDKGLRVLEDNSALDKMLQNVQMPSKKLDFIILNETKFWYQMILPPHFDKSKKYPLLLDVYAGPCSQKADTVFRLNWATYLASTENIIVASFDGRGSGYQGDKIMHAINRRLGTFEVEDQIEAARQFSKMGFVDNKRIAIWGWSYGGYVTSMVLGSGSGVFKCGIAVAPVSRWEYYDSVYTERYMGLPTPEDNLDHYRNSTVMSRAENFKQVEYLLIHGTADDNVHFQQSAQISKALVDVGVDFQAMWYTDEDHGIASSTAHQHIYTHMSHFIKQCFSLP

Row | SMILES | IC50 (Dipeptidyl peptidase 9) | IC50 (Dipeptidyl peptidase 4) | IC50 (Dipeptidyl peptidase 2) | clearance [1] | half-life [2] | half-life [3] | Cmax [4] | Cmax [5] | Cmax [6] | clearance [7] | clearance [8] | bioavailability [9] | bioavailability [10] | bioavailability [11] | half-life [12] | Cmax [13] | half-life [14] | Cmax [15] | Cmax [16]
1 | Cl.N[C@@H](CC(=O)N1CCn2c(nnc2C(F)(F)F)C1)Cc1cc(F)c(F)cc1F | – | – | – | – | 4.9 h | 1.7 h | – | – | – | 6 mL/min/kg | 28 mL/min/kg | 100% | – | 68% | 3.7 h | 330 nM | – | 2200 nM | 330 nM
2 | Cl.N[C@@H](CC(=O)N1CCn2c(nnc2C(F)(F)C(F)(F)F)C1)Cc1cc(F)c(F)cc1F | > 100 µM | 0.071 µM | 78 µM | 58 mL/min/kg | – | 2.3 h | – | – | – | – | – | – | 61% | – | – | 160 nM | – | – | –
3 | N[C@@H](CC(=O)N1CCNCC1)Cc1ccc(F)c(F)c1 | – | 3.1 µM | – | – | – | – | – | – | – | – | – | – | – | – | – | – | – | – | –
4 | Cl.N[C@@H](CC(=O)N1CCn2c(nnc2C(F)(F)C(F)(F)F)C1)Cc1cc(F)ccc1F | > 100 µM | 0.103 µM | > 100 µM | 109 mL/min/kg | – | 1.5 h | – | – | – | – | – | – | 1% | – | – | 2 nM | – | – | –

The next lines start with the values.

Row | IC50 (Dipeptidyl peptidase 9) | IC50 (Dipeptidyl peptidase 4) | IC50 (Dipeptidyl peptidase 2) | clearance [1] | half-life [2] | half-life [3] | Cmax [4] | Cmax [5] | Cmax [6] | clearance [7] | clearance [8] | bioavailability [9] | bioavailability [10] | bioavailability [11] | half-life [12] | Cmax [13] | half-life [14] | Cmax [15] | Cmax [16] | SMILES
5 | > 100 µM | 0.455 µM | > 10 µM | – | – | – | – | – | – | – | – | – | – | – | – | – | – | – | – | N[C@@H](CC(=O)N1CCn2cnnc2C1)Cc1ccc(F)c(F)c1
6 | > 100 µM | 0.231 µM | 64 µM | 45 mL/min/kg | 2.3 h | 2.7 h | 730 nM | 10 nM | 12 nM | 13 mL/min/kg | 26 mL/min/kg | 33% | 2% | 1% | 1.3 h | – | – | – | – | CCc1nnc2n1CCN(C(=O)C[C@H](N)Cc1ccc(F)c(F)c1)C2.Cl
7 | > 100 µM | 0.068 µM | > 10 µM | 40 mL/min/kg | – | 1 h | – | – | – | – | – | – | 3% | – | – | 30 nM | – | – | – | Cl.N[C@@H](CC(=O)N1CCn2cnnc2C1)Cc1cc(F)c(F)cc1F
8 | > 100 µM | – | > 100 µM | 43 mL/min/kg | – | – | – | – | – | – | – | – | 51% | – | – | 190 nM | 1.6 h | – | – | Cl.N[C@@H](CC(=O)N1CCn2c(nnc2C(F)(F)F)C1)Cc1cc(F)ccc1F
9 | > 100 µM | – | 98 µM | 51 mL/min/kg | – | 1.8 h | – | – | – | – | – | – | 44% | – | – | 140 nM | – | – | – | Cl.N[C@@H](CC(=O)N1CCn2c(nnc2C(F)(F)F)C1)Cc1ccc(F)c(F)c1

From ChEMBL document CHEMBL1141929, “(2R)-4-oxo-4-[3-(trifluoromethyl)-5,6-dihydro[1,2,4]triazolo[4,3-a]pyrazin-7(8H)-yl]-1-(2,4,5-trifluorophenyl)butan-2-amine: a potent, orally active dipeptidyl peptidase IV inhibitor for the treatment of type 2 diabetes” (J Med Chem, 2005)
